HTRA1 inhibitor: inhibitors of human serine peptidase HTRA1; Q92743; recombinant HTRA1, FP-rhodamine activity-based probe, fluorescence polarization; inhibition, % at 5.96 µM; 340,000 compounds, 0.5% hits; in the data active means inhibition above about 36%;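 further: 0% = enzyme with DMSO and 100% = wells lacking enzyme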
mABHD4 FP: inhibitors of mouse ABHD4 | inhibition, % at 8.92 µM | AID 720543 | 370,000 compounds, 0.54% hits | Q8VD66 | purified mABHD4, FP-Rh probe fluorescence polarization;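 active means inhibition exceeding the mean over every tested compound plus 3 SD, cut at about 30% in these data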;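 further: 0% = plate median of compound wells and 100% = S159A mutant with DMSO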
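Assay system: wild-type mouse ABHD4 protein; compound: single nominal dose of 8.92 µM, 0.89% DMSO final; schedule: 45 min + 60 min at 25 °C; measured by: FP readout, ex 525 nm / em 598 nm; evaluation: % inhibition of FP-Rh probe binding versus controls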
Tn6 DDE FP: disrupts Tn6 cyclic peptide binding to fibrin D-Dimer-E complex; Fibrin DD(E) TRITC-Tn6 fluorescence polarization displacement; inhibition, % at 8.3 µM; 370,000 compounds, 0.21% hits;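 active means inhibition above a per-campaign cutoff: mean of compounds within control limits plus 3 SD, cut at about 15% in these data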;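 further: 0% = median of all compound wells on the plate and 100% = blocking peptide control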
Target sequence (P02675 whole entry, looked up): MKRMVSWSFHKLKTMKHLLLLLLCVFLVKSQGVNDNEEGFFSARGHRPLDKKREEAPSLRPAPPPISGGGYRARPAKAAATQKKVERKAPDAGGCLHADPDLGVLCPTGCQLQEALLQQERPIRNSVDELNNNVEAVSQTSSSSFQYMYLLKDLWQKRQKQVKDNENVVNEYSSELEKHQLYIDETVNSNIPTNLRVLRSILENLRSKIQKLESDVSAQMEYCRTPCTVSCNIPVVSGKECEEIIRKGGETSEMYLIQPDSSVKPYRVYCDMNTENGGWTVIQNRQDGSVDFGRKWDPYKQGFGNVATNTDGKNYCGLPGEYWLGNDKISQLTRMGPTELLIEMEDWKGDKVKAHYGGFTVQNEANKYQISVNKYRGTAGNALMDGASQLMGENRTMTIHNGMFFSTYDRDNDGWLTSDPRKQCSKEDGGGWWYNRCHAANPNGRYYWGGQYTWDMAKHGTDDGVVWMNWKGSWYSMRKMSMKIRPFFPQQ
SIAE inh: inhibitors of human sialic acid acetylesterase SIAE. AID 1053197. 370,000 compounds, 0.69% hits. inhibition, % at 9.66 µM. SIAE FP-Rh probe binding, fluorescence polarization. Q9HAT2;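 active means inhibition above a cutoff: mean of compounds within the control limits plus 3 SD of those, cut at about 17% in these data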;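 further: 0% = plate median of compound wells and 100% = probe without SIAE protein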
TCR-CD3 inh: blocks the human TCR-CD3 interaction. 360,000 compounds, 0.37% hits. inhibition, % at 9.4 µM. TAMRA-labeled TCR probe fluorescence, biochemical. AID 651800; in the data active means inhibition above about 19%;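 further: recombinant mutant TCR 2C K166C tagged with TAMRA read by polarization; 0% = receptor in buffer alone and 100% = receptor with positive control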
Tn7 DDE FP: DD(E)-Tn7 binding inhibition, primary FP screen. FP displacement of FITC-Tn7 peptide from fibrin DD(E); 0% = median of compound wells per plate. P02675. inhibition, % at 8.3 µM. 370,000 compounds, 0.13% hits;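 active means inhibition above the mean of compounds falling within the control limits plus 3 SD of them, cut at about 14% in these data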;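 further: 0% = plate median of compound wells and 100% = 10 µM Aha-Tn7 peptide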
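system = human fibrin DD(E) protein | quantity = DD(E) 2 µM final | medium = Tris/NaCl/CaCl2 buffer, pH 7.8 | also added = labelled Tn7 tracer, 0.1 µM | compound dosing = single point at 8.3 µM | timing = compound with protein 10 min, then 3 h after probe, room temperature | signal = FP measurement | benchmarks = Aha-Tn7 high control | repeats = one replicate per compound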
HTRA1 inh conf: HTRA1 (human) inhibition, confirmation. shares compounds with HTRA1 inhibitor. recombinant HTRA1, FP-rhodamine activity-based probe, fluorescence polarization. inhibition, % at 5.96 µM. 1,600 compounds, 66% hits. AID 540248;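 active means mean inhibition over three repeats above a set limit taken from the earlier primary screen, cut at about 37% in these data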;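 further: 0% = HTRA1 with DMSO and 100% = wells lacking HTRA1; inhibitors block probe binding so polarization drops and inhibition rises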
* = called active by the depositor. Hits are enriched below; roughly 1.8% of the tested compounds scored in any of these assays.

Results for O=c1c(O)c(-c2ccc(O)c(O)c2)oc2cc(O)ccc12 ?
HTRA1 inhibitor: 39*; mABHD4 FP: 27; Tn6 DDE FP: -7; SIAE inh: 0; TCR-CD3 inh: 18; Tn7 DDE FP: -6; HTRA1 inh conf: 35

How did C[C@H]1[C@@H](O)CC[C@@]23CCCN2C(=O)CCC[C@@H]13 do in these assays?
mABHD4 FP: -1; Tn6 DDE FP: -5; SIAE inh: -3; Tn7 DDE FP: 4

Results for COc1ccc(CN2C(=O)C(CC(=O)NC3CC3)CC(C(=O)N(C)C)=C2C)cc1 (stereo not drawn) ?
HTRA1 inhibitor: 9; mABHD4 FP: 3; Tn6 DDE FP: 8; SIAE inh: -5; TCR-CD3 inh: 1; Tn7 DDE FP: -1

Results for Cc1ccccc1N=Nc1ccc(O)c2ncccc12 ?
HTRA1 inhibitor: 37*; mABHD4 FP: 14; Tn6 DDE FP: -4; SIAE inh: 10; TCR-CD3 inh: 5; Tn7 DDE FP: -5; HTRA1 inh conf: 65*

How did O=C(Cc1cnn(-c2ccccc2)c1)c1ccc(O)c(O)c1O do in these assays?
HTRA1 inhibitor: 69*; mABHD4 FP: 24; Tn6 DDE FP: -8; SIAE inh: -15; TCR-CD3 inh: 10; Tn7 DDE FP: -1; HTRA1 inh conf: 94*

What do the screens show for `Cc1cnc(C(=O)OCC(=O)c2ccc(-c3ccccc3)cc2)cn1`?
HTRA1 inhibitor: -4; mABHD4 FP: 1; Tn6 DDE FP: -2; SIAE inh: 2; TCR-CD3 inh: 3; Tn7 DDE FP: -5

Results for COc1cccc(-c2ccc(CC[C@H]3O[C@H]4CC[C@@H](CO)O[C@H]4C[C@H]3NS(C)(=O)=O)cc2)c1 ?
mABHD4 FP: -4; Tn6 DDE FP: 3; SIAE inh: 6; Tn7 DDE FP: -7

What do the screens show for `Nc1ccccc1N=Nc1ccccc1N`?
HTRA1 inhibitor: 42*; mABHD4 FP: 9; Tn6 DDE FP: -1; SIAE inh: 8; TCR-CD3 inh: -5; Tn7 DDE FP: -1; HTRA1 inh conf: 39*

Results for Clc1cccc(C2Nc3cccc4cccc(c34)N2)c1 ?
HTRA1 inhibitor: 9; mABHD4 FP: 13; Tn6 DDE FP: -5; SIAE inh: 9; TCR-CD3 inh: -6; Tn7 DDE FP: -11

Results for CCN1CCc2c(sc(NC(=O)c3ccc(S(=O)(=O)N4CCOCC4)cc3)c2C(=O)OC)C1 ?
HTRA1 inhibitor: 38*; mABHD4 FP: -4; Tn6 DDE FP: -8; SIAE inh: 3; TCR-CD3 inh: -7; Tn7 DDE FP: -2; HTRA1 inh conf: 28

Results for C/C(CC(=O)Nc1ccc2ccccc2c1)=N\NC(=O)c1ccc(O)c(O)c1 ?
HTRA1 inhibitor: 69*; mABHD4 FP: 9; Tn6 DDE FP: -4; SIAE inh: 7; TCR-CD3 inh: 19; Tn7 DDE FP: 6; HTRA1 inh conf: 84*

How did COc1cc(/C=C/C(=O)NCC(=O)N2CCC(N(C)CCN3CCOCC3)CC2)ccc1OC(C)C do in these assays?
HTRA1 inhibitor: 37*; mABHD4 FP: 3; Tn6 DDE FP: 4; SIAE inh: 1; TCR-CD3 inh: -1; Tn7 DDE FP: 5; HTRA1 inh conf: -1

What do the screens show for `Cc1ccc(S(=O)(=O)NCCS(=O)(=O)N2CCN(c3ccccc3)CC2)cc1`?
HTRA1 inhibitor: 2; mABHD4 FP: -11; Tn6 DDE FP: -5; SIAE inh: 2; TCR-CD3 inh: 2; Tn7 DDE FP: -2

What do the screens show for `CC1CC(C)CN(CCCNS(=O)(=O)c2cc3c(cc2Br)CCN3C(=O)C2CC2)C1` (stereo not drawn)?
mABHD4 FP: -4; Tn6 DDE FP: 1; SIAE inh: 5; Tn7 DDE FP: -4

Results for OC[C@@H]1CN(Cc2ccncc2)C[C@H](n2cnc3c(N4CCOCC4)ncnc32)O1 ?
mABHD4 FP: -1; Tn6 DDE FP: 0; SIAE inh: -4; TCR-CD3 inh: -1; Tn7 DDE FP: 10

What do the screens show for `COc1cc(NC(C)CCc2ccccc2)cc(OC)c1OC` (stereo not drawn)?
HTRA1 inhibitor: 40*; mABHD4 FP: 18; Tn6 DDE FP: 1; SIAE inh: 10; TCR-CD3 inh: -1; Tn7 DDE FP: 0; HTRA1 inh conf: 27
